From ChEMBL document CHEMBL1127520, “N-omega-fluoroalkyl analogs of (1R)-2 beta-carbomethoxy-3 beta-(4-iodophenyl)-tropane (beta-CIT): radiotracers for positron emission tomography and single photon emission computed tomography imaging of dopamine transporters” (J Med Chem, 1994)

Key:
Rattus norvegicus [1] = test: The compound was evaluated for its behavioral activity i.e., locomotor arousal in rat for a dose of 1 mg/kg in time interval of 2 hours; format: functional
How it was run: (§1)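 Adult male Sprague-Dawley rats (150-200 g), 3-7 per group, given agent ip in saline containing DMSO; vehicle controls received saline/DMSO. Locomotion counted in an electronic activity monitor, reported as mean ± SEM counts/hour for 0-1, 1-2 and 2-3 h. Comparison by ANOVA, then post-hoc t tests against vehicle.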

[2] = biological target: Sodium-dependent dopamine transporter (Rattus norvegicus, UniProt P23977); test: Binding affinity for dopamine transporters in rat brain tissue.; format: tissue-based
How it was run: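 Crude membrane fraction from rat corpus striatum homogenate. Nonspecific binding defined with 30 μM methylphenidate. Each agent tested at six concentrations in duplicate. Concentration-inhibition curves computer-fit for IC50 ± SEM, converted to Ki = IC50/(1 + [L/Kd]).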

Rattus norvegicus [3] = test: The compound was evaluated for its behavioral activity i.e., locomotor arousal in rat for a dose of 1 mg/kg in time interval of 3 hours; format: functional; how it was run: as §1
Rattus norvegicus [4] = test: The compound was evaluated for its behavioral activity i.e., locomotor arousal in rat for a dose of 1 mg/kg in time interval of 1 hour; format: functional; how it was run: as §1
Rattus norvegicus [5] = test: The compound was evaluated for its behavioral activity i.e., locomotor arousal in rat for a dose of 3 mg/kg in time interval of 2 hours; format: functional; how it was run: as §1
Rattus norvegicus [6] = test: The compound was evaluated for its behavioral activity i.e., locomotor arousal in rat for a dose of 0.3 mg/kg in time interval of 1 hour; format: functional; how it was run: as §1
Rattus norvegicus [7] = test: The compound was evaluated for its behavioral activity i.e., locomotor arousal in rat for a dose of 0.3 mg/kg in time interval of 2 hours; format: functional; how it was run: as §1
Rattus norvegicus [8] = test: The compound was evaluated for its behavioral activity i.e., locomotor arousal in rat for a dose of 0.3 mg/kg in time interval of 3 hours; format: functional; how it was run: as §1
Rattus norvegicus [9] = test: The compound was evaluated for its behavioral activity i.e., locomotor arousal in rat for a dose of 3 mg/kg in time interval of 1 hour; format: functional; how it was run: as §1
Rattus norvegicus [10] = test: The compound was evaluated for its behavioral activity i.e., locomotor arousal in rat for a dose of 3 mg/kg in time interval of 3 hours; format: functional; how it was run: as §1
Rattus norvegicus [11] = test: The compound was evaluated for its behavioral activity i.e., locomotor arousal in rat for a dose of 1 mg/kg in time interval of 3 hours, expressed as mean =/- SEM activity; format: functional; how it was run: as §1

Chain of Sodium-dependent dopamine transporter (P23977 whole entry): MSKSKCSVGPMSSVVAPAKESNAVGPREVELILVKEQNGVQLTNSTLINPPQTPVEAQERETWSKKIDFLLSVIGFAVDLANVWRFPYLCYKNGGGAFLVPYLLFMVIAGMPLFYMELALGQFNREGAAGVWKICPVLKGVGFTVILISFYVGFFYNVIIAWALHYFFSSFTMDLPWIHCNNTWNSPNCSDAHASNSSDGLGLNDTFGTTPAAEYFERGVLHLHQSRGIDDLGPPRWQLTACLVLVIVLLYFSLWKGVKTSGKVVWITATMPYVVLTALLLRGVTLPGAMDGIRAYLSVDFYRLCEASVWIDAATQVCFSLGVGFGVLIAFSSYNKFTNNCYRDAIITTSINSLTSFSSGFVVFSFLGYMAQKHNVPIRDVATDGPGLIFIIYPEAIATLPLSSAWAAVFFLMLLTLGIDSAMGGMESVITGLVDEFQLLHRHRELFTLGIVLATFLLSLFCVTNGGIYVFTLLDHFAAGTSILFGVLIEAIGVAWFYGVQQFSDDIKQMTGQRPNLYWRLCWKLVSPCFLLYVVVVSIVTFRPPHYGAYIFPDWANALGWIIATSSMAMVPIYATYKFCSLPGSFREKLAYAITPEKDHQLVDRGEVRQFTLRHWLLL

Row | Molecule | Count/h (Rattus norvegicus [1]) | Ki [2] | Count/h (Rattus norvegicus [4]) | Count/h (Rattus norvegicus [5]) | Count/h (Rattus norvegicus [9]) | further results
1 | COC(=O)[C@H]1C(c2ccc(I)cc2)C[C@H]2CCC1N2C (stereo partly drawn) | <9990 | 1.4 nM | <6820 |  |  | Count/h (Rattus norvegicus [3]): <9710
2 | CC(C)OC(=O)[C@@H]1C2CC[C@H](C[C@@H]1c1ccc(I)cc1)N2CCF |  | 4.4 nM |  |  |  | 
3 | CC(C)OC(=O)[C@@H]1C2CC[C@H](C[C@@H]1c1ccc(I)cc1)N2CCCF |  | 1.2 nM |  |  |  | 
4 | COC(=O)[C@H]1C(c2ccc(I)cc2)C[C@H]2CCC1N2CCCF (stereo partly drawn) | <1071 | 3.5 nM | <1943 | <2109 | <3791 | Count/h (Rattus norvegicus [6]): 759; Count/h (Rattus norvegicus [7]): 403; Count/h (Rattus norvegicus [3]): <325; Count/h (Rattus norvegicus [8]): 210; Count/h (Rattus norvegicus [10]): <1410
5 | COC(=O)[C@H]1C(c2ccc(I)cc2)C[C@H]2CCC1N2CCF (stereo partly drawn) | <4200 | 4 nM | <4180 | <7796 | <6898 | Count/h (Rattus norvegicus [6]): <2030; Count/h (Rattus norvegicus [7]): <2945; Count/h (Rattus norvegicus [11]): <4400; Count/h (Rattus norvegicus [8]): <3459; Count/h (Rattus norvegicus [10]): <7562
6 | COC(=O)[C@@H]1C2CC[C@@H](C[C@@H]1OC(=O)c1ccccc1)N2C (single isomer, unassigned) [COCAINE] | <1960 |  | <14940 | <712 | <15710 | 
7 | (2S,5R)-8-(2-Fluoro-ethyl)-3-(4-trimethylstannanyl-phenyl)-8-aza-bicyclo[3.2.1]octane-2-carboxylic acid methyl ester |  | > 10000 nM |  |  |  | 
8 | (2S,5R)-8-(3-Fluoro-propyl)-3-(4-trimethylstannanyl-phenyl)-8-aza-bicyclo[3.2.1]octane-2-carboxylic acid isopropyl ester |  | > 10000 nM |  |  |  | 
9 | (2S,5R)-8-(3-Fluoro-propyl)-3-(4-trimethylstannanyl-phenyl)-8-aza-bicyclo[3.2.1]octane-2-carboxylic acid methyl ester |  | > 10000 nM |  |  |  | 
